Experiment [1] has as its system Leishmania tropica. The experiment is described as follows: Antileishmanial activity against Leishmania tropica MHOM/MA/1988/LEM1314 promastigotes infected in Syrian hamster assessed as reduction in lesion thickness at 2 mg/kg administered intralesionally once daily on footpad for 3 weeks starting at week 7 post infection measured 1 week post last dose relative to control. In kind it is functional, organism-based. Set-up: scale not given: the % may be the effect or the level left. Summed up: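 L. tropica stationary-phase promastigotes (3 × 10^7 in 50 μL PBS) injected into the left hind footpad. Treatment began at week 7 (+75% footpad thickness) and ran daily for 21 days, n = 10/group. Routes were 50 mg ointment on the lesion (cetyl alcohol/lanolin/petrolatum base), gavage in olive oil, or intralesional meglumine antimoniate 2 mg SbV/kg. Lesion thickness was measured weekly against base-only ointment; sacrifice was 1 week after the last dose.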

For experiment [2], the system named is Leishmania tropica. The experiment is described as follows: Antileishmanial activity against Leishmania tropica MHOM/MA/1988/LEM1314 promastigotes infected in Syrian hamster assessed as reduction in parasite load in foodpad skin at 2 mg/kg administered intralesionally once daily on footpad for 3 weeks starting at week 7 post infection measured 1 week post last dose by qPCR analysis relative to control. Set-up: scale not given: the % may be the effect or the level left. In kind it is functional, organism-based. Summed up: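 Hamsters were infected in the footpad and treated daily for 21 days from week 7 post-infection, n = 10/group, and sacrificed 1 week after the last dose. Footpad skin, liver and spleen DNA was assayed by L. tropica-specific TaqMan qPCR (chromosome 29 target), in triplicate with 50 ng DNA per 25 μL reaction. Load was interpolated from Ct on a calibration curve of promastigote DNA, relative to base-ointment controls.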
(In general: In qPCR the cycle at which signal appears reflects the starting amount.)

For Meglumine antimoniate; Glucantime, the Activity in experiment [1] came out at 3.2%; in experiment [2], 73%.

The values above are taken from ChEMBL document CHEMBL3872233, “Topical Treatment of Leishmania tropica Infection Using (-)-α-Bisabolol Ointment in a Hamster Model: Effectiveness and Safety Assessment” (J Nat Prod, 2016).
